Experimental data gathered from unrelated publications.
Each line is one published result; the experiments were not run side by side.
Target: Tyrosine-protein kinase ZAP-70 (ZAP70, Homo sapiens, UniProt P43403)
One construct used (P43403 1-619): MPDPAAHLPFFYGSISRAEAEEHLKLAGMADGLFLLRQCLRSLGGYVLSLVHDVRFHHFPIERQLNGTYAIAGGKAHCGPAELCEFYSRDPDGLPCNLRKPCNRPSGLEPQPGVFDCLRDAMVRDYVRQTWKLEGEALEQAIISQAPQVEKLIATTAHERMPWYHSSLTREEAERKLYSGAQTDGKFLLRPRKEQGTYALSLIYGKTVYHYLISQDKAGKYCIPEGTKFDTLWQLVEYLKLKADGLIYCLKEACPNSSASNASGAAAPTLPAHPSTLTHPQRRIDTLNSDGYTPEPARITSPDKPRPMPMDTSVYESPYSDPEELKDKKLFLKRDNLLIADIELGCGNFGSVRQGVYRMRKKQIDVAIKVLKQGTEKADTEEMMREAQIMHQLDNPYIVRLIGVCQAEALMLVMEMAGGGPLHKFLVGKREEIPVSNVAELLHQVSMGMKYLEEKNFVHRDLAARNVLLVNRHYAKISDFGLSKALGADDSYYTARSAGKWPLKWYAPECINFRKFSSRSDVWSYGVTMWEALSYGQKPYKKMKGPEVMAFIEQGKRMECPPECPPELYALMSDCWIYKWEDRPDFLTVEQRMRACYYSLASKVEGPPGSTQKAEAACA

SMILES | assay | setting | endpoint | value
Cc1sc(C(=O)NC2COC2)cc1-n1cc(NC(=O)Nc2c(F)cccc2Cl)cn1 | enzyme activity, inhibitor | 10 µM | remaining activity | 103%
Cc1[nH]c(/C=C2\C(=O)Nc3ccc(F)cc32)c(C)c1C(=O)N[C@H]1CCN(C(=O)N(C)C)C1 | enzyme activity, inhibitor | 1 µM | remaining activity | 116%
O=C(Nc1cnn(-c2csc(C(=O)NC3COC3)c2)c1)Nc1ccccc1Cl | enzyme activity, inhibitor | 5 µM | remaining activity | 102%
COc1cc(Nc2cnc(C#N)c(O[C@H](C)CN(C)C)n2)ncc1-c1cnn(C)c1 | enzyme activity, inhibitor, radiometric | 10 µM | remaining activity | 103%
COc1ccc2c(c1)O[C@H](c1ccc(OC)c(OC)c1)C[C@@H]2NC(=O)C1(c2ccc3c(c2)OC(F)(F)O3)CC1 | cell-free assay, competition with immobilised ligand | 1 µM | remaining binding | 93%
CCCOc1ccc(OC)c(F)c1C(=O)c1ccc(C(=O)N[C@@H]2CNC[C@H]2NC(=O)c2ccc3[nH]ncc3c2)cc1 | enzyme activity, inhibitor | 10 µM | remaining activity | 90%
CC(=O)N1CCC(c2ccc(C(=O)NC(=N)N)cc2C(F)(F)F)CC1 | cell-free assay, competition with immobilised ligand | 1 µM | remaining binding | 100%
CC(C)(C)c1nc(-c2cccc(NS(=O)(=O)c3c(F)cccc3F)c2F)c(-c2ccnc(N)n2)s1 | enzyme activity, inhibitor, radiometric | 1 µM | remaining activity | 92%
CS(=O)(=O)N1CCCC(NC(=O)[C@H](CCC2CCCCC2)NC(=O)c2ccc(CNc3ncnc4c3nnn4-c3ccccc3)cc2)C1 (stereo partly drawn) | cell-free assay, competition with immobilised ligand | 0.1 µM | remaining binding | 100%
COc1cc2ncnc(Nc3ccc(Oc4ccccc4)c(C)c3C)c2cc1OC | enzyme activity, inhibitor | 1 µM | inhibition | -2%
CCN(CC)CCNC(=O)c1c(C)[nH]c(/C=C2\C(=O)Nc3ccc(F)cc32)c1C | enzyme activity, inhibitor | 0.3 µM | inhibition | 2%
O=C(CSc1nc2nccnc2c(=O)n1CCc1ccccc1)Nc1nccs1 | enzyme activity, inhibitor | 10 µM | inhibition | 14%
Cc1cc(NC(=O)c2cccc3cc(-c4cccc5[nH]nc(N)c45)ccc23)ccc1F | enzyme activity, inhibitor | 0.1 µM | activity vs control | 109%
Cc1noc([C@H]2C[C@@H](c3ccc(C(F)(F)F)cc3)CN(C(=O)N3CCS(=O)(=O)C3)C2)n1 | cell-free assay, competition with immobilised ligand | 1 µM | remaining binding | 100%
CNCc1ccc(-c2cc(-c3nc(-c4ccc(S(=O)(=O)C(C)C)cc4)cnc3N)on2)cc1 | enzyme activity, inhibitor | 2 µM | inhibition | 0%
Nc1ncnc2occ(-c3ccc(NC(=O)Nc4cc(C(F)(F)F)ccc4F)cc3)c12 | cell-free assay, inhibitor | 20 µM | remaining signal | 2.4%
COc1cc(Cl)c(C(=O)N[C@@H](CN[C@H]2CC[C@@H](N)CC2)Cc2ccc(C#N)cc2)cc1-c1ccc(CN[C@H](C)c2ccc(C)cc2)o1 | enzyme activity, inhibitor | 1 µM | remaining activity | 93%
O=C1NC(=O)c2cc(Nc3ccc(F)cc3)c(Nc3ccc(F)cc3)cc21 | cell-free assay | 0.5 µM | remaining signal | 78.8%
O=C(NS(=O)(=O)c1ccc(NCC2CCOCC2)c([N+](=O)[O-])c1)c1ccc(N2CCN(Cc3ccc(C(F)(F)F)cc3-c3ccc(Cl)cc3)CC2)cc1Oc1cnc2[nH]ccc2c1 | cell-free assay, competition with immobilised ligand | 1 µM | remaining binding | 82%
CC(C)(O)[C@H]1CC[C@H](Nc2ccc3ncc(-c4cccc(C(F)(F)F)c4)n3n2)CC1 | enzyme activity, inhibitor | 1 µM | remaining activity | 93.4%
COc1cc2ncnc(Nc3ccc(F)c(Cl)c3)c2cc1OCCCN1CCOCC1 | cell-free assay | 0.5 µM | remaining signal | 96.5%
O=C(N[C@H]1CCCCC/C=C\C2C[C@@]2(C(=O)O)NC(=O)[C@@H]2C[C@@H](Oc3ccncc3)CN2C1=O)OC1CCCC1 (stereo partly drawn) | binding, competition with immobilised ligand | 1 µM | remaining binding | 96%
COc1ccc(COc2ccc(Cc3cnc(N)nc3N)cc2OC)cc1 | cell-free assay | 0.5 µM | remaining signal | 94.3%
CCOc1cc(-c2nncn2C)ccc1Nc1ncc2cc(C)nc(NCC(C)(C)C)c2n1 | enzyme activity, inhibitor, FRET | 1 µM | inhibition | < 15%
COc1cc(/C=C/C(=O)CC(=O)/C=C/c2ccc(O)c(OC)c2)ccc1O | enzyme activity, inhibitor | 1 µM | activity vs control | 108%
CNC(=O)c1cc(Oc2ccc(NC(=O)Nc3ccc(Cl)c(C(F)(F)F)c3)cc2)ccn1 | enzyme activity, inhibitor | 10 µM | inhibition | -42%
O=C(Nc1ccc(Oc2ccc(F)cc2)cc1)N1CCc2ncccc2[C@H]1c1ccc(F)cc1 | cell-free assay, competition with immobilised ligand | 1 µM | remaining binding | 91%
CCN(CC)CCNC(=O)c1c(C)[nH]c(/C=C2\C(=O)Nc3ccc(F)cc32)c1C | enzyme activity, inhibitor | 1 µM | remaining activity | 110%
C[C@H](c1ccc(F)cc1)N(Cc1cccc(C(=O)O)c1)C(=O)c1cnc2ccccc2c1 | cell-free assay, competition with immobilised ligand | 1 µM | remaining binding | 96%
FC(F)(F)Oc1cccc(-c2cnc3ccc(-c4ccncc4)nn23)c1 | enzyme activity, inhibitor, radiometric | 5 µM | activity vs control | 104%
